Measured values published in PMC6718200 (Bioorganic & medicinal chemistry, 2018).

What was measured:
HT29 [1] = experiment: Apoptosis assessment, PI/annexin V-FITC flow cytometry; format: cell-based, human; conditions: HT29, 0, 25, 50, 75 μM, 48 h
Procedure, shortened: (§1)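 Cells were grown in 10% FBS medium at 37 °C and 5% CO2: HT29 in McCoy's 5a, SW620 in high-glucose DMEM. They were treated with the test compound at 0, 25, 50 or 75 μM for 48 h. Attached and floating cells were pooled, washed twice in cold PBS and stained with annexin V-FITC/PI for 15 min at room temperature. The apoptotic fraction was read by flow cytometry. Three independent experiments, mean ± SD, two-tailed t-test.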

97-kinase panel = 97-kinase panel screen; format: binding; conditions: read-out: Kd, all tested kinases
HT29 [2] = experiment: Western blotting analysis; format: cell-based, human; conditions: HT29, 0, 25, 50, 75 μM, 48 h
Procedure, shortened: (§2)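 Cells were treated with test compound at 0, 25, 50 and 75 μM for 48 h and lysed in RIPA with protease and phosphatase inhibitors; protein was quantified by BCA. 50 µg lysate was run on 8–15% SDS-PAGE and transferred to PVDF. Blocking was 5% BSA/TBST for 2 h at RT; primary antibodies overnight at 4 °C; HRP secondary 1:10000 for 1 h. Detection by ECL, with tubulin as loading control and densitometry. Three independent experiments; mean ± SD.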

SW620 [3] = experiment: Colony formation assay; format: cell-based, human; conditions: SW620, exposure for two weeks
HT29 [4] = experiment: BrdU assay; format: cell-based, human; conditions: HT29, 0, 25, 50, 75 μM, 48 h
Procedure, shortened: (§3)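 Cells at 80% confluence were seeded at 20,000 per well and exposed to test compound at 0, 25, 50 and 75 μM for 48 h. They were pulsed with 10 μM BrdU for 2 h, fixed in paraformaldehyde, treated with 2 M HCl for 30 min, and blocked with 10% goat serum for 30 min at 37 °C. Staining used rat anti-BrdU (1:2000, overnight, 4 °C), then […] (1:2000, 120 min, RT), then DAPI at 300 nM. The % BrdU-positive cells was scored by fluorescence microscopy. Three independent experiments; mean ± SD.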

HT29 [5] = experiment: Cell cycle analysis by flow cytometry; format: cell-based, human; conditions: HT29, 0, 25, 50, 75 μM, 48 h
Procedure, shortened: (§4)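 Cells were cultured in 10% FBS at 37 °C and 5% CO2 (HT29 in McCoy's 5a, SW620 in high-glucose DMEM). At 80% confluence they were seeded into 6-well plates and exposed to the test compound at 0, 25, 50 or 75 μM for 48 h. Cells were washed in cold PBS and fixed in 70% ethanol at 4 °C for 24 h. They were stained with PI plus RNase A for 30 min at 37 °C in the dark, then analysed by flow cytometry. Three independent experiments.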

SW620 [6] = experiment: Apoptosis assessment, PI/annexin V-FITC flow cytometry; format: cell-based, human; conditions: SW620, 0, 25, 50, 75 μM, 48 h
Procedure, shortened: as §1

SW620 [7] = experiment: Cell cycle analysis by flow cytometry; format: cell-based, human; conditions: SW620, 0, 25, 50, 75 μM, 48 h
Procedure, shortened: as §4

SW620 [8] = experiment: Hoechst 33342 staining; format: cell-based, human; conditions: SW620, 0, 25, 50, 75 μM, 48 h
Procedure, shortened: (§5)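 Chromatin-condensation assay. HT29 (McCoy's 5a) and SW620 (high-glucose DMEM), each with 10% FBS, were seeded into 24-well plates. They were treated with the test compound at 0, 25, 50 or 75 μM for 48 h, then fixed in 4% paraformaldehyde for 20 min and washed with PBS. Cells were stained with Hoechst 33342 for 15 min at 37 °C. Condensed-chromatin apoptotic cells were scored by fluorescence microscopy.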

HT29 [9] = experiment: Hoechst 33342 staining; format: cell-based, human; conditions: HT29, 0, 25, 50, 75 μM, 48 h
Procedure, shortened: as §5

FHC cell lines = experiment: MTT assay, growth inhibition in immortalized colorectal cells; format: cell-based; conditions: Homo sapiens, read-out: GI50 FHC
Procedure, shortened: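 MTT format: 3 × 10³ cells per well, 24 h pre-incubation, then test compound at 0–200 μM (final, from DMSO stocks) for 12, 24, 48 or 72 h. MTT at 0.5 mg/mL final for 4 h; formazan dissolved in DMSO; A570. GI50 was fitted from growth-inhibition curves, three independent experiments in sextuplicate.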

SW620 [10] = experiment: Western blotting analysis; format: cell-based, human; conditions: SW620, 0, 25, 50, 75 μM, 48 h
Procedure, shortened: as §2

SW620 [11] = experiment: BrdU assay; format: cell-based, human; conditions: SW620, 0, 25, 50, 75 μM, 48 h
Procedure, shortened: as §3

HT29 [12] = experiment: Colony formation assay; format: cell-based, human; conditions: HT29, exposure for two weeks

Structure (SMILES): CC(C)CN(C(=O)c1cccnc1)c1c2ccccc2c(=O)n2c1[nH]c1ccccc12 [Compound 7g]
- percentage of cells undergoing apoptosis (HT29 [1]): increased in a concentration-dependent manner
- Kd (97-kinase panel): > 5 µM
- BCL-2 protein level (HT29 [2]): decreased
- CDK1 level (HT29 [2]): decreased
- MCL-1 protein level (HT29 [2]): decreased
- PARP activation (HT29 [2]): significantly increased
- PTEN level (HT29 [2]): increase in a concentration-dependent manner
- cyclin B1 level (HT29 [2]): decreased
- p21 level (HT29 [2]): increased
- p53 level (HT29 [2]): increased
- p-4E-BP1 level (HT29 [2]): decreased
- p-AKT level (HT29 [2]): decreased
- p-mTOR level (HT29 [2]): decreased
- total expression levels of AKT, mTOR and 4E-BP1 (HT29 [2]): hadn’t effect
- colony size and numbers (SW620 [3]): dramatically reduced
- proliferation (BrdU immunofluorescence) (HT29 [4]): inhibited the proliferation
- average G2/M proportion (HT29 [5]): increased in a concentration-dependent manner
- percentage of cells undergoing apoptosis (SW620 [6]): increased in a concentration-dependent manner
- average G2/M proportion (SW620 [7]): increased in a concentration-dependent manner
- number of apoptosis bodies (SW620 [8]): increased in a concentration-dependent manner
- number of apoptosis bodies (HT29 [9]): increased in a concentration-dependent manner
- GI50 (FHC cell lines): > 200 µM
- BCL-2 protein level (SW620 [10]): decreased
- CDK1 level (SW620 [10]): decreased
- MCL-1 protein level (SW620 [10]): decreased
- PARP activation (SW620 [10]): significantly increased
- PTEN level (SW620 [10]): increase in a concentration-dependent manner
- cyclin B1 level (SW620 [10]): decreased
- p21 level (SW620 [10]): increased
- p53 level (SW620 [10]): increased
- p-4E-BP1 level (SW620 [10]): decreased
- p-AKT level (SW620 [10]): decreased
- p-mTOR level (SW620 [10]): decreased
- total expression levels of AKT, mTOR and 4E-BP1 (SW620 [10]): hadn’t effect
- proliferation (BrdU immunofluorescence) (SW620 [11]): inhibited the proliferation
- colony size and numbers (HT29 [12]): dramatically reduced
